Results from different studies.
Compare with care: the assays were run in different laboratories.
MAOA: Amine oxidase [flavin-containing] A (MAOA, Homo sapiens, UniProt P21397)
ahcY: ahcY (Saccharolobus solfataricus, UniProt P50252)
CTSS: Cathepsin S (CTSS, Homo sapiens, UniProt P25774)

| SMILES | target | effect on | action | technique | quantity | value |
| --- | --- | --- | --- | --- | --- | --- |
| CC[C@H](C)[C@H](NC(=O)[C@H](Cc1ccc(O)cc1)NC(=O)[C@@H](NC(=O)[C@H](CCCNC(=N)N)NC(=O)[C@@H](N)CC(=O)O)C(C)C)C(=O)N[C@@H](Cc1cnc[nH]1)C(=O)N1CCC[C@H]1C(=O)N[C@@H](Cc1ccccc1)C(=O)O | Angiotensin-converting enzyme 2 (ACE2, Homo sapiens, UniProt Q9BYF1) | enzyme activity | inhibitor | fluorescence | IC50 | 4.9 µM |
| C#CCN(C)CCCCCOCc1ccc(CN(C)c2c3c(nc4ccc(C)cc24)CCCC3)cc1 | MAOA | enzyme activity | inhibitor | fluorescence | IC50 | 0.53 µM |
| CNC(=O)c1ccc(-c2cnn3ccc(C(=O)N(C)c4ccc(Cl)c(C(=O)OC)c4)cc23)cc1 | MAOA | cell-free assay | – | – | IC50 | > 30 µM |
| NC(=O)c1cccc(C#CCN(CC[C@H](N)C(=O)O)C[C@H]2O[C@@H](n3cnc4c(N)ncnc43)[C@H](O)[C@@H]2O)c1 | ahcY | enzyme activity | inhibitor | – | IC50 | 8.5 µM |
| C#CCN(C)CCCCCCCOc1cccc(CN(C)c2c3c(nc4ccccc24)CCCC3)c1 | MAOA | enzyme activity | inhibitor | fluorescence | IC50 | 7.68 µM |
| O=C(O)[C@@H]1CS[C@H]2CS[C@H](CCS)N21 | sfhI (Serratia fonticola, UniProt Q9RMI1) | enzyme activity | inhibitor | – | IC50 | > 1000 µM |
| C#CCN(C)CCCCCCCCOCc1ccc(CN(C)c2c3c(nc4ccccc24)CCCC3)cc1 | MAOA | enzyme activity | inhibitor | fluorescence | IC50 | 8.29 µM |
| Cn1nccc1[C@]1(CNC(=O)c2ccc(F)c(F)c2-c2ccc(C(F)(F)F)cc2)NC(=O)NC1=O | CTSS | enzyme activity | inhibitor | – | IC50 | > 100 µM |
| CNC(=O)c1ccc(-c2cnn3ccc(C(=O)N(C)c4ccc(Cl)c(C(=O)O)c4)cc23)cc1 | Alpha-1A adrenergic receptor (ADRA1A, Homo sapiens, UniProt P35348) | cell-free assay | – | – | IC50 | > 30 µM |
| CC(=O)N(CC#Cc1cccc(C(N)=O)c1)C[C@H]1C[C@@H](n2ccc3c(Cl)ncnc32)[C@H](O)[C@@H]1O | ahcY | enzyme activity | inhibitor | – | IC50 | > 333 µM |
| CC(C)C[C@H](NC(=O)[C@H]1O[C@@H]1C(=O)O)C(=O)NCCCCN=C(N)N | CTSS | enzyme activity | inhibitor | – | IC50 | 0.00073 µM |
| CN(C)c1cccc2c(S(=O)(=O)NCCCCCCCCCCC(=O)O)cccc12 | Fatty acid-binding protein, liver (FABP1, Homo sapiens, UniProt P07148) | binding | – | fluorescence | Kd | 0.2 µM |
| C#CCN(C)CCCCCCOc1cccc(CN(C)c2c3c(nc4ccc(F)cc24)CCCC3)c1 | MAOA | enzyme activity | inhibitor | fluorescence | IC50 | 50.7 µM |
| Cc1ccc(F)c(CNS(=O)(=O)c2cccc3cccnc23)c1 | Amine oxidase [flavin-containing] B (Maob, Mus musculus, UniProt Q8BW75) | enzyme activity | inhibitor | fluorescence | IC50 | 1.81 µM |
